In ChEMBL document CHEMBL1121887, “A new nontricyclic antidepressant agent. Synthesis and activity of N-[trans-2-(dimethylamino)cyclopentyl]-N-(3,4-dichlorophenyl)propanamide and related compounds” (1981):

Assays:
Format in all cases: functional
Mus musculus [1] = organism: Mus musculus; assay: Antidepressant activity using apomorphine potentiation test in mice
Method in brief: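 Male CF-1 mice in groups of four got test compound i.p. (50 and 25 mg/kg) in 0.25% aqueous methylcellulose. 1 h later they got apomorphine 10 mg/kg s.c. and were watched 30 min for stereotyped gnawing and licking, each positive. If ≥3 were positive, the test was repeated at 0.3 log lower doses until ≤1 responded. ED50 and 95% CI by Spearman–Karber.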

Mus musculus [2] = organism: Mus musculus; assay: Antidepressant activity using oxotremorine antagonism test in mice
Mus musculus [3] = organism: Mus musculus; assay: Antidepressant activity using yohimbine potentiation test in mice

Structure (SMILES) | ED50 (Mus musculus [1]; Mus musculus, read-out: ED50) [mg/kg] | ED50 (Mus musculus [2]; Mus musculus, read-out: ED50) [mg/kg] | ED50 (Mus musculus [3]; Mus musculus, read-out: ED50) [mg/kg] | ED50 (Mus musculus [1]) [mg/kg] | ED50 (Mus musculus [2]) [mg/kg] | ED50 (Mus musculus [3]) [mg/kg]
CCC(=O)N(c1ccc(C#N)cc1)C1CCCC1N(C)C (stereo not given) | > 50 | 40 | 10 |  |  | 
CCCC(=O)N(c1ccc(Cl)c(Cl)c1)C1CCCC1N(C)C (stereo not given) | 0.9 | 7 | 2 |  |  | 
CN(C)C1CCCC1N(C(=O)c1cccs1)c1ccc(Cl)c(Cl)c1 (stereo not given) | > 50 | 10 | 20 |  |  | 
CCC(=O)N(c1ccc(C)c(Cl)c1)C1CCCC1N(C)C (stereo not given) | 2 | 0.6 | 1 |  |  | 
CN(C)C1CCCC1N(C(=O)c1ccco1)c1ccc(Cl)c(Cl)c1 (stereo not given) | > 50 | > 50 | 9 |  |  | 
CCC(=O)N(c1ccc(Cl)c(Cl)c1)C1CCCC1N(C)CCN(C)C (stereo not given) | 20 | 5 | 0.8 |  |  | 
CCC(=O)N(c1ccc(Cl)c(Cl)c1)C1CCCCC1N(C)C (stereo not given) | 20 | 20 | 30 |  |  | 
CC(C)C(=O)N(c1ccc(Cl)c(Cl)c1)C1CCCC1N(C)C (stereo not given) | 5 | 4 | 2 |  |  | 
CCC(=O)N(c1ccc(Cl)c(Cl)c1)C1CCCC1N(C)C (stereo in doubt; 6) [ECLANAMINE] |  |  |  | 10 | 0.2 | 0.4
CN(C)C1CCCC1N(C(=O)C1CCC1)c1ccc(Cl)c(Cl)c1 (stereo not given) | > 50 | 0.6 | 0.8 |  |  | 
CCC(=O)N(c1ccc(OC)c(OC)c1)C1CCCC1N(C)C (stereo not given) | 10 | 10 | 9 |  |  | 
CCC(=O)N(c1ccc(Cl)c(Cl)c1)C1CCCC1N(C)C (cis isomer) [ECLANAMINE] |  |  |  | >50 | 2 | 0.9
CCC(=O)N(c1ccc([N+](=O)[O-])cc1)C1CCCC1N(C)C (stereo not given) | 20 | 6 | 20 |  |  | 
CCC(=O)N(c1ccc(Cl)c(Cl)c1)C1CCCCCCC1N(C)C (stereo not given) | 6 | 10 | 20 |  |  | 
CCC(=O)N(c1ccc(OC)cc1)C1CCCC1N(C)C (stereo in doubt; 47) | > 50 | 20 | 30 |  |  | 
CCCN(CCC)C1CCCC1N(C(=O)CC)c1ccc(Cl)c(Cl)c1 (stereo not given) | > 50 | 0.1 | 2 |  |  | 
CCC(=O)N(c1cccc(C)c1)C1CCCC1N(C)C (stereo in doubt; 44) |  |  |  | 25 | 1 | 3
CCC(=O)N(c1ccc(OC)cc1)C1CCCC1N(C)C (stereo in doubt; 20) |  |  |  |  | 20 | 30
CCC(=O)N(c1ccccc1)C1CCCC1N(C)C (stereo in doubt; 16) |  |  |  | 0.8 | 2 | 3
CCCC(=O)N(c1ccccc1)C1CCCC1N(C)C (stereo not given) | 40 | 10 | 6 |  |  | 
CCC(=O)N(c1ccccc1C)C1CCCC1N(C)C (stereo not given) | > 50 | 5 | 7 |  |  | 

Structure (SMILES) | ED50 (Mus musculus [1]; Mus musculus, read-out: ED50) [mg/kg] | ED50 (Mus musculus [2]; Mus musculus, read-out: ED50) [mg/kg] | ED50 (Mus musculus [3]; Mus musculus, read-out: ED50) [mg/kg] | ED50 (Mus musculus [1]) [mg/kg] | ED50 (Mus musculus [2]) [mg/kg] | ED50 (Mus musculus [3]) [mg/kg]
CCC(=O)N(c1ccc(Cl)c(Cl)c1)C1CCCC1N(C)CCCN(C)C (stereo not given) | 30 | 10 | 4 |  |  | 
CCC(=O)N(c1ccccc1)C1CCCCC1N(C)C (stereo not given) | > 50 | > 50 | > 50 |  |  | 
CCC(=O)N(c1ccc(C(F)(F)F)cc1)C1CCCC1N(C)C (stereo not given) | 10 | 25 | 10 |  |  | 
CCC(=O)N(c1ccccc1)C1CCCC1N(C)C (cis isomer) |  |  |  | >50 | >50 | 10
CCC(=O)N(c1ccccc1Cl)C1CCCC1N(C)C (stereo not given) | > 50 | 2 | 6 |  |  | 
C=CCN(C)C1CCCC1N(C(=O)CC)c1ccc(Cl)c(Cl)c1 (stereo not given) | 6 | 0.2 | 0.2 |  |  | 
CCC(=O)N(c1ccc(F)c(Cl)c1)C1CCCC1N(C)C (stereo not given) | 0.7 | 2 | 0.2 |  |  | 
CCC(=O)N(c1cccc(F)c1)C1CCCC1N(C)C (stereo not given) | 5 | 0.6 | 0.4 |  |  | 
CCNC1CCCC1N(C(=O)CC)c1ccc(Cl)c(Cl)c1 (stereo not given) |  | 2 | 0.2 |  |  | 
CCC(=O)N(c1ccc(Cl)c(Cl)c1)C1CCCCCC1N(C)C (stereo not given) | 20 | 6 | 2 |  |  | 
CCC(=O)N(c1ccc(F)cc1)C1CCCC1N(C)C (stereo not given) | > 50 | 0.08 | 5 |  |  | 
CCC(=O)N(c1ccc(Cl)c(Cl)c1)C1CCCC1N(CC)CC (stereo not given) | 0.3 | 0.03 | 0.1 |  |  | 
CCC(=O)N(c1ccc(Cl)c(Cl)c1)C1CCCC1N(C)Cc1ccccc1 (stereo not given) | > 50 | 40 | 0.2 |  |  | 
CCC(=O)N(c1ccc(Cl)c(Cl)c1)C1CCCC1N(C)CCc1ccccc1 (stereo not given) | 5 | 0.4 | 0.1 |  |  | 
CCC(=O)N(c1ccc(Cl)c(Cl)c1)C1CCCC1NC (stereo not given) |  | 0.3 | 0.4 |  |  | 
CN(C)C1CCCC1N(C(=O)C1CCCCC1)c1ccc(Cl)c(Cl)c1 (stereo not given) | > 50 | 2 | 1 |  |  | 
CCC(=O)N(c1ccc(Br)cc1)C1CCCC1N(C)C (stereo not given) | > 50 | 3 | 2 |  |  | 
CCC(=O)N(c1cccc(C)c1)C1CCCC1N(C)C (stereo in doubt; 22) | 25 | 1 | 3 |  |  | 
CCC(=O)N(c1ccc(Cl)c(Cl)c1)C1CCCC1N (stereo not given) |  | 0.8 | 0.02 |  |  | 
C=CCNC1CCCC1N(C(=O)CC)c1ccc(Cl)c(Cl)c1 (stereo not given) |  | 3 | 0.2 |  |  | 
CN(C)C1CCCC1N(C=O)c1ccccc1 (stereo not given) |  | > 50 | 40 |  |  | 
